Results reported in ChEMBL document CHEMBL1141656, “N-{[(6-substituted-1,3-benzothiazole-2-yl)amino]carbonothioyl}-2/4-substituted benzamides: synthesis and pharmacological evaluation” (Eur J Med Chem, 2008).

Key:
Mus musculus [1] = experiment: Anticonvulsant activity in ip dosed CF1 albino mouse assessed as minimum effective dose after 0.5 hrs by scPTZ test; assay type: functional
Summary of the method: (§1)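 Mice dosed i.p. at 30, 100 and 300 mg/kg in 1% Tween 80 or 0.5% methylcellulose–water, then challenged 0.5 and 4 h later. PTZ in 0.9% NaCl was injected s.c. at the posterior midline. Mice were watched for 30 min. Protection meant no clonic spasm lasting at least 5 s. Value is the minimum dose active in half or more of the mice.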

Mus musculus [2] = species on record: Mus musculus; experiment: Neurotoxicity in CF1 albino mouse after 4 hrs by rotarod test; assay type: toxicity, organism-based; details: in vivo
Mus musculus [3] = experiment: Anticonvulsant activity in ip dosed CF1 albino mouse assessed as minimum effective dose after 4 hrs by MES screen test; assay type: functional
Summary of the method: (§2)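 Mice given test compounds i.p. at 30, 100 and 300 mg/kg (one to four mice per dose), suspended in 1% Tween 80 or 0.5% methylcellulose–water. Maximal electroshock seizure test, read at 0.5 and 4 h after dosing. Value is the lowest dose protecting half or more of the mice.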

Rattus norvegicus [4] = species on record: Rattus norvegicus; experiment: Hepatotoxicity in Sprague-Dawley rat assessed as presence of normal hepatic parenchyma with portal triad and central vein by histopathological study; assay type: toxicity, organism-based; details: in vivo
Summary of the method: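 Rats were dosed chronically and sacrificed under light ether anesthesia 24 h after the last dose. Livers were removed, washed in normal saline and embedded in paraffin. Sections 5–6 thick were cut, stained with haematoxylin and eosin, and examined microscopically.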

Rattus norvegicus [5] = experiment: Hepatotoxicity in Sprague-Dawley rat assessed as total protein level per 100 ml of blood at 30 mg/kg, po after 15 days; assay type: toxicity, organism-based; design: dose 30 mg/kg, route oral; details: in vivo, 360 h
Summary of the method: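 Rats given 30 mg/kg/day p.o. in methylcellulose for two weeks, then anesthetized with ether. Blood was collected from the liver. SGOT, SGPT, alkaline phosphatase, total protein and albumin were measured by reported methods.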

Mus musculus [6] = experiment: Anticonvulsant activity in ip dosed CF1 albino mouse assessed as minimum effective dose after 4 hrs by scPTZ test; assay type: functional; summary of the method: as §1
Rattus norvegicus [7] = experiment: Antidepressant activity in Wistar rat assessed as mean average immobility time during 5 mins of test period at 30 mg/kg, po after 30 mins by forced-swimming test; assay type: functional
Mus musculus [8] = species on record: Mus musculus; experiment: Neurotoxicity in CF1 albino mouse after 0.5 hrs by rotarod test; assay type: toxicity, organism-based; details: in vivo
Mus musculus [9] = experiment: Anticonvulsant activity in ip dosed CF1 albino mouse assessed as minimum effective dose after 0.5 hrs by MES screen test; assay type: functional; summary of the method: as §2

Row | Compound | Activity (Mus musculus [1]) | Activity (Mus musculus [2]) | Activity (Mus musculus [3]) | Activity (Rattus norvegicus [4]) | Activity (Rattus norvegicus [5]) | Activity (Mus musculus [6]) | Activity (Rattus norvegicus [7]) | Activity (Mus musculus [8]) | Activity (Mus musculus [9])
1 | O=C(NC(=S)Nc1nc2ccc(F)cc2s1)c1ccccc1 | 30 mg/kg | Not Active | 30 mg/kg | Non-toxic | 1.8 g | 100 mg/kg | 24 s | Not Active | 30 mg/kg
2 | COc1ccc(C(=O)NC(=S)Nc2nc3ccc(Cl)cc3s2)cc1 | 30 mg/kg | Not Active | 30 mg/kg | Non-toxic | 1.79 g | 100 mg/kg | 34.2 s | Not Active | 30 mg/kg
3 | O=C(NC(=S)Nc1nc2ccc(Cl)cc2s1)c1ccccc1 | 100 mg/kg | – | 300 mg/kg | Non-toxic | – | 300 mg/kg | 29 s | – | 300 mg/kg
4 | Cc1ccc2nc(NC(=S)NC(=O)c3ccccc3)sc2c1 | 300 mg/kg | – | 300 mg/kg | Non-toxic | – | 300 mg/kg | 29 s | – | 300 mg/kg
5 | O=C(NC(=S)Nc1nc2ccc(Br)cc2s1)c1ccccc1Cl | 300 mg/kg | – | 300 mg/kg | Non-toxic | – | 300 mg/kg | 22.6 s | – | 300 mg/kg
6 | COc1ccc(C(=O)NC(=S)Nc2nc3ccc([N+](=O)[O-])cc3s2)cc1 | – | – | – | Non-toxic | – | – | 27.8 s | – | –
7 | COc1ccc(C(=O)NC(=S)Nc2nc3ccc(C)cc3s2)cc1 | – | – | 300 mg/kg | Non-toxic | – | – | 10.2 s | – | 300 mg/kg
8 | O=C(NC(=S)Nc1nc2ccc(F)cc2s1)c1ccccc1Cl | 100 mg/kg | Not Active | 100 mg/kg | Non-toxic | 1.83 g | 300 mg/kg | 25 s | Not Active | 30 mg/kg
9 | O=C(NC(=S)Nc1nc2ccc(F)cc2s1)c1ccc(Cl)cc1 | – | – | 300 mg/kg | Non-toxic | – | – | 24.6 s | – | 100 mg/kg
10 | Cc1ccc2nc(NC(=S)NC(=O)c3ccccc3Cl)sc2c1 | 30 mg/kg | Not Active | 30 mg/kg | Non-toxic | 1.71 g | 30 mg/kg | 40.4 s | Not Active | 30 mg/kg
11 | O=C(NC(=S)Nc1nc2ccc(Cl)cc2s1)c1ccc(Cl)cc1 | 100 mg/kg | Not Active | 100 mg/kg | Non-toxic | 1.9 g | 300 mg/kg | 20.2 s | Not Active | 30 mg/kg
12 | Cc1ccc2nc(NC(=S)NC(=O)c3ccc(Cl)cc3)sc2c1 | 100 mg/kg | Not Active | 100 mg/kg | Non-toxic | 1.88 g | 100 mg/kg | 30 s | Not Active | 30 mg/kg
13 | COc1ccc(C(=O)NC(=S)Nc2nc3ccc(OC)cc3s2)cc1 | 300 mg/kg | – | 300 mg/kg | Non-toxic | – | 300 mg/kg | 16.8 s | – | 300 mg/kg
14 | O=C(NC(=S)Nc1nc2ccc(Cl)cc2s1)c1ccccc1Cl | 300 mg/kg | – | 300 mg/kg | Non-toxic | – | 300 mg/kg | 32.6 s | – | 300 mg/kg
15 | COc1ccc2nc(NC(=S)NC(=O)c3ccccc3)sc2c1 | 300 mg/kg | – | 100 mg/kg | Non-toxic | – | 300 mg/kg | 19.8 s | – | 100 mg/kg
16 | O=C(NC(=S)Nc1nc2ccc(Br)cc2s1)c1ccc(Cl)cc1 | 300 mg/kg | – | 100 mg/kg | Non-toxic | – | 300 mg/kg | 38 s | – | 100 mg/kg
17 | COc1ccc(C(=O)NC(=S)Nc2nc3ccc(F)cc3s2)cc1 | – | – | – | Non-toxic | – | – | 31.2 s | – | –
18 | COc1ccc2nc(NC(=S)NC(=O)c3ccccc3Cl)sc2c1 | 100 mg/kg | Not Active | 100 mg/kg | Non-toxic | 1.98 g | 100 mg/kg | 42.6 s | Not Active | 30 mg/kg
19 | COc1ccc2nc(NC(=S)NC(=O)c3ccc(Cl)cc3)sc2c1 | 300 mg/kg | – | 300 mg/kg | Non-toxic | – | 300 mg/kg | 43 s | – | 300 mg/kg
20 | O=C(NC(=S)Nc1nc2ccc([N+](=O)[O-])cc2s1)c1ccccc1 | 300 mg/kg | – | 300 mg/kg | Non-toxic | – | 300 mg/kg | 14.8 s | – | 300 mg/kg
21 | NC(=O)N1c2ccccc2C=Cc2ccccc21 [CARBAMAZEPINE] | 100 mg/kg | Not Active | 100 mg/kg | Non-toxic | – | 100 mg/kg | – | Not Active | 30 mg/kg
22 | CNCCC(Oc1ccc(C(F)(F)F)cc1)c1ccccc1 (stereo not drawn) [FLUOXETINE] | – | – | 14.2 mg/kg | – | – | – | – | – | 29.6 mg/kg
23 | O=C1NC(=O)C(c2ccccc2)(c2ccccc2)N1 [PHENYTOIN] | – | Not Active | 30 mg/kg | Non-toxic | – | – | – | Not Active | 30 mg/kg
